Consider 17 compounds from ChEMBL document CHEMBL1126822, “7 alpha-Methyl- and 11 beta-ethoxy-substitution of [125I]-16 alpha-iodoestradiol: effect on estrogen receptor-mediated target tissue uptake” (J Med Chem, 1993).

Sequence of Estrogen receptor (Mus musculus) (O08537 whole entry, looked up): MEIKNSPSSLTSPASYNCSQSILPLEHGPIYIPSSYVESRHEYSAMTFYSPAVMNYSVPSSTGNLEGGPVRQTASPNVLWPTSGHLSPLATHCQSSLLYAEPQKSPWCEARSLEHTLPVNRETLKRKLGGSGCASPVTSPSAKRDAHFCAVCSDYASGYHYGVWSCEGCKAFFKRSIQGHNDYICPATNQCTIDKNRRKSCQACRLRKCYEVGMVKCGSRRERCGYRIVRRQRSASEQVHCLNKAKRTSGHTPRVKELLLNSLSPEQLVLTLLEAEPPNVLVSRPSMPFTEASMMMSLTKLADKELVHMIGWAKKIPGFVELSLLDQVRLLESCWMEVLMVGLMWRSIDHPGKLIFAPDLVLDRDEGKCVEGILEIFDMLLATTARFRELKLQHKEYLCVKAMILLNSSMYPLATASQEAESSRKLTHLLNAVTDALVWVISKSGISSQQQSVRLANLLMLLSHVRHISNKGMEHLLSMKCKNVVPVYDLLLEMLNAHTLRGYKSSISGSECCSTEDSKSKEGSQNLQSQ
Sequence of Estrogen receptor (Mus musculus) (P19785 whole entry, looked up): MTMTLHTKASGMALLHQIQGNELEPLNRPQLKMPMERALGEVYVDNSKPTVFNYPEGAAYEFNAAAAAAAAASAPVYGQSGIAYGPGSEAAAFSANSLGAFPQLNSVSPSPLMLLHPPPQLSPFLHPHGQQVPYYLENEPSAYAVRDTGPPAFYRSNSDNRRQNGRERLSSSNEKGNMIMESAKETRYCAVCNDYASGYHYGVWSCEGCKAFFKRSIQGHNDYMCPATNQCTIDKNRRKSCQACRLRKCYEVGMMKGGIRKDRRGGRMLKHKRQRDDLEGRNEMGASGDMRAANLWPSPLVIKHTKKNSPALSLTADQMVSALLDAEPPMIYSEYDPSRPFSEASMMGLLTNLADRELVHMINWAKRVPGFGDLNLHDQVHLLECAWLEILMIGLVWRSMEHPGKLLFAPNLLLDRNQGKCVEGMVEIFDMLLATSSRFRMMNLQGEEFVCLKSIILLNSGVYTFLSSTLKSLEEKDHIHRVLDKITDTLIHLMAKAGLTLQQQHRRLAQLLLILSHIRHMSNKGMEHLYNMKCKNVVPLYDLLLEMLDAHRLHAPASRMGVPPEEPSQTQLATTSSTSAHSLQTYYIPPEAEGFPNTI

This assay has as its target Estrogen receptor (Mus musculus) (UniProt O08537+P19785). In words: Binding affinity at murine estrogen receptor by [3H]estradiol displacement. The class given is protein assay. The procedure, abridged: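 Competitive binding in murine uterine cytoplasmic extracts, incubated 18 h at 0-4 °C with 20 nM [3H]estradiol, with or without competing steroids from 2 nM to 20 μM. RBA = 100 × ratio of competitor to unlabeled estradiol concentration giving 50% competition of specific [3H]estradiol binding. Mean of three experiments with SD.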
Take `CCO[C@H]1C[C@]2(C)C(=O)[C@H](Cl)C[C@H]2[C@@H]2CCc3cc(O)ccc3[C@H]21`: the relative binding affinity (RBA) is 0.8. The same measure for `C[C@@H]1Cc2cc(O)ccc2[C@H]2CC[C@]3(C)[C@H](O)[C@H](Br)C[C@H]3[C@H]12`: 13.6; for `CO[C@H]1C[C@]2(C)[C@@H](O)[C@H](Br)C[C@H]2[C@@H]2CCc3cc(O)ccc3[C@H]21`: 20; for `CCO[C@H]1C[C@]2(C)[C@H](O)[C@H](Cl)C[C@H]2[C@@H]2CCc3cc(O)ccc3[C@H]21`: 0.8. The same measure for `C[C@@H]1Cc2cc(O)ccc2[C@H]2CC[C@]3(C)C(=O)[C@H](Br)C[C@H]3[C@H]12`: 28.4; for `CCO[C@H]1C[C@]2(C)[C@@H](O)[C@H](Cl)C[C@H]2[C@@H]2CCc3cc(O)ccc3[C@H]21`: 14.9. In turn, `C[C@@H]1Cc2cc(O)ccc2[C@H]2CC[C@]3(C)[C@@H](O)[C@@H](Br)C[C@H]3[C@H]12` gave a relative binding affinity (RBA) of 7.1. The same measure for `CCO[C@H]1C[C@]2(C)[C@@H](O)[C@H](Br)C[C@H]2[C@@H]2CCc3cc(O)ccc3[C@H]21`: 16.8; for `CCO[C@H]1C[C@]2(C)C(=O)[C@H](Br)C[C@H]2[C@@H]2CCc3cc(O)ccc3[C@H]21`: 0.8; for `C[C@@H]1Cc2cc(O)ccc2[C@H]2CC[C@]3(C)[C@@H](O)[C@H](Cl)C[C@H]3[C@H]12`: 71.5. `C[C@@H]1Cc2cc(O)ccc2[C@H]2CC[C@]3(C)[C@H](O)[C@H](Cl)C[C@H]3[C@H]12` had a relative binding affinity (RBA) of 16.6. In the case of `CCO[C@H]1C[C@]2(C)[C@H](O)[C@H](Br)C[C@H]2[C@@H]2CCc3cc(O)ccc3[C@H]21` it was 1.1; in that of `C[C@@H]1Cc2cc(O)ccc2[C@H]2CC[C@]3(C)[C@@H](O)[C@@H](Cl)C[C@H]3[C@H]12`, 4.3. In turn, `C[C@@H]1Cc2cc(O)ccc2[C@H]2CC[C@]3(C)[C@@H](O)[C@H](Br)C[C@H]3[C@H]12` showed a relative binding affinity (RBA) of 79.1. In the case of `C[C@@H]1Cc2cc(O)ccc2[C@H]2CC[C@]3(C)C(=O)[C@H](Cl)C[C@H]3[C@H]12` it was 33.8. The same measure for `CCO[C@H]1C[C@]2(C)[C@@H](O)[C@@H](Br)C[C@H]2[C@@H]2CCc3cc(O)ccc3[C@H]21`: 0.6. In the case of `C[C@@H]1Cc2cc(O)ccc2[C@H]2CC[C@]3(C)C(=O)[C@@H](Br)C[C@H]3[C@H]12` it was 5.3.
